Measured values collected from several papers.
FAAH: Fatty-acid amide hydrolase 1 (FAAH, Homo sapiens, UniProt O00519)
CCKBR: Gastrin/cholecystokinin type B receptor (CCKBR, Homo sapiens, UniProt P32239)
MMP3: Stromelysin-1 (MMP3, Homo sapiens, UniProt P08254)
PTGS1: Prostaglandin G/H synthase 1 (PTGS1, Homo sapiens, UniProt P23219)
BDKRB1: B1 bradykinin receptor (BDKRB1, Homo sapiens, UniProt P46663)
USP10: Ubiquitin carboxyl-terminal hydrolase 10 (USP10, Homo sapiens, UniProt Q14694)

Cn1cc(-c2cccc(N3CCc4c(sc5c4CC(C)(C)C5)C3=O)c2CO)cc(Nc2ccncn2)c1=O — inhibition (Mitogen-activated protein kinase kinase kinase 8 (MAP3K8, Homo sapiens, UniProt P41279); enzyme activity, inhibitor; 1 µM): 16%
CN(C(=O)Oc1nsnc1N1CCCCC1)c1ccc([N+](=O)[O-])cc1 — inhibition (FAAH; enzyme activity, inhibitor; 10 µM, cell membranes): 19%
O=C(Cc1c[nH]c2cc(Cl)ccc12)N1CCC(n2ccnc2)CC1 — inhibition (Trypanothione synthetase (Trypanosoma cruzi, UniProt Q9GT49); enzyme activity, inhibitor, absorbance; 25 µM): 6.2%
C[C@H](C(=O)N[C@H]1COc2ccccc2[C@@H]1S(C)(=O)=O)c1ccc(F)cc1 — inhibition (CCKBR; cell-free assay; 10 µM): 7%
CCCCc1ccc(C(=O)O)nc1 — inhibition (MMP3; enzyme activity, inhibitor; 1 mM, pH 6): > 80%
Nc1ncnc2c1ncn2[C@@H]1O[C@H](C[C@@H](N)CC[C@H](N)C(=O)O)[C@@H](O)[C@H]1O — inhibition (mRNA cap guanine-N(7) methyltransferase (RNMT, Homo sapiens, UniProt O43148); enzyme activity, inhibitor; 50 µM): 98.2%
COc1ccc(S(=O)(=O)N2CCCCC2)cc1C — inhibition (CCKBR; ligand displacement, radioligand; 10 µM): < 30%
N=C(N)c1ccc2cc(OC(=O)c3ccc(N=C(N)N)cc3)ccc2c1 — inhibition (MMP3; enzyme activity, inhibitor; 10 µM): 0%
Cc1ncc(C)n2nc(/C=C/c3nc(N4CCCC4)cc(N4CCOCC4)n3)nc12 — inhibition (CCKBR; cell-free assay; 10 µM): -16%
CN(C(=O)Oc1nsnc1N1CCCCC1)c1cccc([N+](=O)[O-])c1 — inhibition (FAAH; enzyme activity, inhibitor; 10 µM, cell membranes): 11%
O=C(Nc1cccnn1)N1CCN([C@@H]2CCOc3cc(C(F)(F)F)ccc32)CC1 — inhibition (PTGS1; enzyme activity, inhibitor; 20 µM): 1%
CC(C)N1CCC[C@H]1CNC(=O)c1cn(C2CCCC2)c(=O)c2c1c1ccccc1n2C — inhibition (BDKRB1; ligand displacement, radioligand; 10 µM): 12%
CC(C)C[C@H](NC(=O)[C@H](Cc1ccccc1)NC(=O)c1cnccn1)B(O)O — inhibition (Complement C1r subcomponent (Homo sapiens, UniProt P00736); enzyme activity, inhibitor; 33 µM): 44.5%
c1ccc(OCc2cc(OC[C@@H]3CCN3)on2)cc1 — inhibition (Sigma intracellular receptor 2 (Tmem97, Rattus norvegicus, UniProt Q5U3Y7); ligand displacement, radioligand; 10 µM): < 50%
COc1cc(Nc2ncc(F)c(Nc3ccc4c(n3)NC(=O)C(C)(C)O4)n2)cc(OC)c1OC — inhibition (Serine/threonine-protein kinase ULK3 (ULK3, Homo sapiens, UniProt Q6PHR2); binding; 10 µM): 100%
CN(CCN1CCC(OC(=O)Nc2ccccc2-c2ccccc2)CC1)C(=O)c1ccc(CN2CCC(C(N)=O)CC2)cc1 — inhibition (BDKRB1; ligand displacement, radioligand; 1 µM): 0%
C[C@@H](O)[C@H](N)C(=O)N1CCC[C@H]1C(=O)N1CCC[C@H]1C(=O)N[C@H](C(N)=O)[C@@H](C)O — inhibition (FAAH; enzyme activity, inhibitor; 30 µM): -15%
Clc1ccc2c(C3CCN(CCc4c[nH]c5ccccc45)CC3)c[nH]c2c1 — inhibition (PTGS1; enzyme activity, inhibitor; 10 µM): 31%
COCCN(CCOC)C(=O)[C@@]12C[C@@H]1[C@@H](n1cnc3c(NC(C4CC4)C4CC4)nc(Cl)nc31)[C@H](O)[C@@H]2O — inhibition (5-hydroxytryptamine receptor 2C (HTR2C, Homo sapiens, UniProt P28335); ligand displacement, radioligand; 10 µM): 38%
CCOC(=O)c1ccc(OC(=O)CCCCCNC(=N)N)cc1 — inhibition (USP10; enzyme activity, inhibitor; 10 µM): 3%
CN(C(=O)Oc1nsnc1N1CCCCC1)c1ccc(C#N)cc1 — inhibition (FAAH; enzyme activity, inhibitor; 10 µM, cell membranes): 19%
C#Cc1n[nH]c2c(-c3cn(C(C)c4ccccn4)c(=O)[nH]c3=O)cc(F)cc12 (stereo not drawn) — inhibition (Rho-associated protein kinase 1 (ROCK1, Homo sapiens, UniProt Q13464); enzyme activity, inhibitor; 1 µM): -2.6%
COc1cccc(N(C)C(=O)Oc2nsnc2N2CCCCC2)c1 — inhibition (FAAH; enzyme activity, inhibitor; 10 µM, cell membranes): 17%
c1ccc(C(NCCNC(c2ccccc2)c2ccccc2)c2ccccc2)cc1 — inhibition (PTGS1; enzyme activity, inhibitor; 10 µM): 66%
CN(C(=O)Oc1nsnc1N1CCCCC1)c1ccc(F)cc1 — inhibition (FAAH; enzyme activity, inhibitor; 10 µM, cell membranes): 22%
C#Cc1n[nH]c2c(-c3cn([C@@H](C)c4ccccc4)c(=O)[nH]c3=O)cc(F)cc12 — inhibition (Aurora kinase C (AURKC, Homo sapiens, UniProt Q9UQB9); enzyme activity, inhibitor; 0.1 µM): -1.2%
COCc1c(-c2cc3cc(C)cc(OC)c3s2)c2c(N)ncnn2c1CN1CCNC(=O)C1 — inhibition (Tyrosine-protein kinase receptor Tie-1 (TIE1, Homo sapiens, UniProt P35590); cell-free assay, competition with immobilised ligand; 1 µM): 83%
CN(C(=O)Oc1nsnc1N1CCCCC1)C1CCCCCC1 — inhibition (FAAH; enzyme activity, inhibitor; 10 µM, cell membranes): 21%
CN(C)C(=O)COC(=O)Cc1ccc(OC(=O)c2ccc(NC(=N)N)cc2)cc1 — inhibition (USP10; enzyme activity, inhibitor; 10 µM): 2%
CN(C(=O)Oc1nsnc1N1CCCCC1)c1cccc(-c2ccccc2)c1 — inhibition (FAAH; enzyme activity, inhibitor; 10 µM, cell membranes): 13%
COc1ccc(S(=O)(=O)N(CC(=O)NO)CC(C)C)cc1 — inhibition (MMP3; enzyme activity, inhibitor; 1 µM): 100%
Cc1cccc(N(C)C(=O)Oc2nsnc2N2CCCCC2)c1 — inhibition (FAAH; enzyme activity, inhibitor; 10 µM, cell membranes): 9%
Cn1cc(-c2cc(F)cc(N3CCn4c(cc5c4CCCC5)C3=O)c2CO)cc(Nc2ccc(N3CCN(C4COC4)CC3)cn2)c1=O — inhibition (Aurora kinase A (AURKA, Homo sapiens, UniProt O14965); enzyme activity, inhibitor; 0.1 µM): 10%
